Laboratory results published in paper PMC5026420 (Science Advances, 2016).
Changes are numbered by the printed parent chain. Read-outs that look alike come from different tables or passages of the source.

Legend:
[1] = system: CckA_ΔTM W523A; settings: cited from earlier work
[2] = molecular target: T1, CckA_ΔTM G515D (Caulobacter vibrioides, UniProt Q9X688, G515D); experiment: CckA phosphorylation assay by autoradiography, G515D; type: biochemical, Caulobacter crescentus; settings: 15 min of ATP incubation, 75 μM c-di-GMP
T1 sequence (Q9X688 72-691 G515D): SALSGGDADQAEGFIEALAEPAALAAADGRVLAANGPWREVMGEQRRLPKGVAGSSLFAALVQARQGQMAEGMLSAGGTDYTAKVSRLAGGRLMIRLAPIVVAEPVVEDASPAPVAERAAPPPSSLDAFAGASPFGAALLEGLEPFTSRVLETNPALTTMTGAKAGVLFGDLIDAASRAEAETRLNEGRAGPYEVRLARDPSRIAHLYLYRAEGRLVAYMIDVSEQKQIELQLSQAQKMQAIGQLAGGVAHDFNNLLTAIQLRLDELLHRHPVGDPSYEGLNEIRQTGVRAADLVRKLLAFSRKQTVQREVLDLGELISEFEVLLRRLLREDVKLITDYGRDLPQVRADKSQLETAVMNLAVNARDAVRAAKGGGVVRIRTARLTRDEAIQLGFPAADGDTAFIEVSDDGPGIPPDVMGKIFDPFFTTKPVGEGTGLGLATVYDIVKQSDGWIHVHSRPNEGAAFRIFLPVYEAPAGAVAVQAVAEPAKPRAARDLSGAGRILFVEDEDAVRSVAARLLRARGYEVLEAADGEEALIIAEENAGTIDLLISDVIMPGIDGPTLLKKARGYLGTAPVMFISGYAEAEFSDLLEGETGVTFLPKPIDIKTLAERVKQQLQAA
How it was run: (§1)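 MBP-tagged CckA_ΔTM (residues S72–A691) or its point mutants are incubated at room temperature with 500 μM ATP plus 5 μCi γ32P-ATP. Further nucleotides are added at set times. Where applicable, ATP is converted to ADP with 1.5 U hexokinase and 5 mM D-glucose. Reactions are stopped in SDS sample buffer and run on 10% SDS gels. Wet gels are exposed to a phosphor screen (0.5–3 h) and scanned.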

[3] = molecular target: T2, CckA_CA (Caulobacter vibrioides, UniProt Q9X688); experiment: ITC ligand binding to CckA_CA; design: species or system Caulobacter crescentus
T2 sequence (Q9X688 379-545): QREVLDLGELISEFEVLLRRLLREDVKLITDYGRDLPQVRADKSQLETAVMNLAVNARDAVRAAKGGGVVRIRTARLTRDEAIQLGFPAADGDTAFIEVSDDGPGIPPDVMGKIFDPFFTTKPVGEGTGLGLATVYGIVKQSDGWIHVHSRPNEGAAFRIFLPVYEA
How it was run: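 Protein was expressed in E. coli Rosetta (DE3), induced with 0.1 mM IPTG at 22°C, and purified by Ni-NTA then gel filtration (30 mM Tris-HCl pH 7.5, 100 mM NaCl, 5 mM MgCl2). Isothermal titration calorimetry was run at 25 or 12°C, stirring 300 rpm, 200 s preinjection delay, 250 s recording interval. Data were fitted to a single-site model, refitted with N fixed at 1.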

[4] = molecular target: T3, CckA_ΔTM G318A (Caulobacter vibrioides, UniProt Q9X688, G318A); experiment: CckA phosphorylation assay by autoradiography, G318A; type: biochemical, Caulobacter crescentus; settings: 15 min of ATP incubation, 75 μM c-di-GMP
T3 sequence (Q9X688 72-691 G318A): T1 sequence (Q9X688 72-691 G515D) with G247A, D444G
How it was run: as §1

[5] = molecular target: T4, CckA_ΔTM (Caulobacter vibrioides, UniProt Q9X688); experiment: CckA phosphorylation assay by autoradiography; type: biochemical, Caulobacter crescentus; settings: for net CckA_ΔTM~P after addition of effector: ADP or c-di-GMP added after 30 min of incubation with 500 μM ATP
T4 sequence (Q9X688 72-691): T1 sequence (Q9X688 72-691 G515D) with D444G
How it was run: as §1

[6] = system: CckA_ΔTM F539A; settings: cited from earlier work
[7] = system: CckA_ΔTM Y514D; settings: cited from earlier work
[8] = molecular target: T4, CckA_ΔTM; experiment: Global fit of kinetic model to CckA_ΔTM phosphorylation progress curves; type: biochemical, Caulobacter crescentus; settings: simulations; rate with which the data can be fit
How it was run: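 Progress curves of net CckA_ΔTM~P come from radiolabelled ATP reactions, with ADP or c-di-GMP added to aliquots after 30 min. The curves were globally fitted to a kinetic model using standard first- and second-order reaction kinetics, set up as a system of coupled ordinary differential equations. Rate parameters such as kr are taken from that global fit.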

Row | SMILES | c-di-GMP binding in UV-cross-linking experiments [1] | response of net phosphorylation to c-di-GMP (in vitro phenotype) [2] | Kd ([3]; read-out: Kd, c-di-GMP binding, Fig. 3C (in the presence of 5 mM ADP or AMPPNP)) [µM] | response of net phosphorylation to c-di-GMP [4] | net CckA phosphorylation with effector present throughout ([5]; 15 min of ATP incubation, 75 μM c-di-GMP) | net CckA_ΔTM~P after addition of effector [5] | c-di-GMP binding in UV-cross-linking experiments [6] | c-di-GMP binding in UV-cross-linking experiments [7] | Kd ([3]; read-out: Kd, AMPPNP binding, - c-di-GMP, 12°C) [µM] | rate of debinding (kr) [8]
1 | Nc1nc2c(ncn2[C@@H]2O[C@@H]3COP(=O)(O)O[C@H]4[C@@H](O)[C@H](n5cnc6c(=O)[nH]c(N)nc65)O[C@@H]4COP(=O)(O)O[C@H]3[C@H]2O)c(=O)[nH]1 [c-di-GMP, cyclic di–guanosine monophosphate] | lack of c-di-GMP binding | identical to that of G318A | ~20 | virtually no response | effectively blocked | efficiently and rapidly dephosphorylated | lack of c-di-GMP binding | lack of c-di-GMP binding | – | –
2 | Nc1ncnc2c1ncn2[C@@H]1O[C@H](COP(=O)(O)OP(=O)(O)NP(=O)(O)O)[C@@H](O)[C@H]1O [AMPPNP] | – | – | – | – | – | – | – | – | ~10 | –
3 | Nc1ncnc2c1ncn2[C@@H]1O[C@H](COP(=O)(O)OP(=O)(O)O)[C@@H](O)[C@H]1O [ADP, adenosine diphosphate] | – | – | – | – | – | dose-dependent boost in dephosphorylation | – | – | – | 10^−2 to 10^−3 s^−1
